{"source": "ChEMBL document CHEMBL1128600", "about": "“The cholesterol derivative of a triantennary galactoside with high affinity for hepatic asialoglycoprotein receptor: a potent cholesterol lowering agent” (J Med Chem, 1995)", "key": {"Homo sapiens [1]": {"organism": "Homo sapiens", "test": "Particle size of HDL after incubation with the compound (0.01%)", "format": "functional", "how_it_was_run": "(§1)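 Lipoproteins (LDL 1.019–1.063, HDL 1.063–1.21 ×10³ kg/m³) isolated from human serum by KBr/NaCl density-gradient ultracentrifugation. LDL (0.5 mg/mL) or HDL (2.0 mg/mL) incubated 10 min at room temperature in PBS pH 7.40 with 0–0.33% (w/v) agent. Size measured by photon correlation spectroscopy (120°, 632 nm, 72 s accumulation) and reported as mass-weighted mean ± standard error.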"}, "Homo sapiens [2]": {"organism": "Homo sapiens", "test": "Particle size of LDL after incubation with the compound (0.0055%)", "format": "functional", "how_it_was_run": "as §1"}}}
{"molecule": "C[C@@H]1CC[C@@]2(OC1)O[C@H]1[C@@H](O)[C@H]3[C@@H]4CC[C@H]5C[C@@H](O[C@@H]6O[C@H](CO)[C@H](O[C@@H]7O[C@H](CO)C(O)[C@H](O[C@@H]8OC[C@@H](O)[C@H](O)[C@H]8O)[C@H]7O[C@@H]7O[C@H](CO)[C@H](O)[C@H](O[C@@H]8O[C@H](CO)[C@@H](O)[C@H](O)[C@H]8O)[C@H]7O)[C@H](O)[C@H]6O)[C@H](O)C[C@]5(C)[C@H]4CC[C@]3(C)[C@H]1[C@@H]2C", "note": "(some centres not stated)", "values": [{"measurement": "Activity", "setting": "Homo sapiens [1]", "value": "Increase"}, {"measurement": "Activity", "setting": "Homo sapiens [2]", "value": "Increase"}]}
